Experimental data published in ChEMBL document CHEMBL1134978, “Novel 2,5-dideoxystreptamine derivatives targeting the ribosomal decoding site RNA” (Bioorg Med Chem Lett, 2002).

The molecules below were run against Nucleic Acid (assay: In vitro inhibition of decoding site of bacterial rRNA (within the 30S ribosomal subunit) encoding luciferase reporter in transcription-translation assay).
Type: functional, Bacteria
Summary of the method: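 Coupled transcription–translation in bacterial S30 extract. Compounds were preincubated with the extract, then NTPs, amino acids and a plasmid encoding firefly luciferase were added, and plates were incubated 20 min at 25 °C. After chilling on ice, luciferin substrate was added for 15 min at room temperature and luminescence was read. Doses spanned 1 mM to 100 nM with six replicates per concentration. IC50 came from a variable-slope fit of light units vs log(c).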
`NC1CC(N)C(C(=O)N2CCNCC2)CC1O` (configuration not stated) gave an IC50 of over 1000 µM. With `NC1CC(N)C(C(=O)NCCCN2CCCC2=O)CC1O` (configuration not stated) the IC50 was over 1000 µM. Work on `N#Cc1cccc(NC(=O)C2CC(O)C(N)CC2N)c1` (configuration not stated) yielded an IC50 of 450 µM. Work on `NC1CC(N)C(C(=O)NCCN2CCOCC2)CC1O` (configuration not stated) yielded an IC50 of over 1000 µM. Molecule `NC(=O)C1CC(O)C(N)CC1N` (configuration not stated) has an IC50 of over 1000 µM. With `NC1CC(N)C(C(=O)Nc2ccc(-c3cnco3)cc2)CC1O` (configuration not stated) the IC50 was 59 µM. For `N[C@@H]1C[C@H](N)[C@@H](O)[C@H](O)[C@H]1O`, the IC50 was over 1000 µM. In the case of `NC1CC(N)C(C(=O)N2CCC3(CC2)OCCO3)CC1O` (configuration not stated), the IC50 is reported as over 1000 µM. `NC1CC(N)C(C(=O)Nc2ccc(-n3ccnc3)cc2)CC1O` (configuration not stated) gave an IC50 of 290 µM. With `NC(=O)[C@H]1CCCN1C(=O)C1CC(O)C(N)CC1N` (some centres not stated) the IC50 was over 1000 µM. Molecule `NC1CC(N)C(C(=O)N2CCN(C3=NCCCN3)CC2)CC1O` (configuration not stated) has an IC50 of over 1000 µM. `NC1CC(N)C(OC2OC(CO)C(O)C(O)C2N)C(O)C1O` (configuration not stated) was tested, and the IC50 was 3.9 µM.
